Results: ChEMBL document CHEMBL1141461, “Polyene antibiotics from Streptomyces mediocidicus” (2007)
≈ marks a conversion by molar mass, not a printed value. Values belong to the molecule of their own block, whether it stands above or below them.

Legend:
Format in all cases: functional
Aspergillus niger = assay: Antifungal activity against Aspergillus niger GC 3091
Candida albicans [1] = assay: Antifungal activity against Candida albicans GC 3066
How it was run: (§1)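 Yeast MIC by broth microdilution in RPMI-1640. Agent at final 0.03-128 µg/mL, yeast inoculum 0.5-2.5 × 10^3 cfu/mL. MIC read after 48 h incubation at 30 °C.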

Candida parapsilosis [2] = assay: Antifungal activity against Candida parapsilosis GC 3075; conditions: Lodderomyces parapsilosis; how it was run: as §1
Candida tropicalis [3] = assay: Antifungal activity against Candida tropicalis GC 3080; how it was run: as §1
Diutina rugosa = assay: Antifungal activity against Candida rugosa GC 3077; how it was run: as §1
Kluyveromyces marxianus = assay: Antifungal activity against Candida pseudotropicalis GC 3070; how it was run: as §1
Candida albicans [4] = assay: Antifungal activity against Candida albicans GC 3065; how it was run: as §1
Candida parapsilosis [5] = assay: Antifungal activity against Candida parapsilosis GC 3076; conditions: Lodderomyces parapsilosis; how it was run: as §1
Candida albicans [6] = assay: Antifungal activity against Candida albicans GC 3064; how it was run: as §1
Clavispora lusitaniae = assay: Antifungal activity against Candida lusitaniae GC 3068; how it was run: as §1
Aspergillus fumigatus = assay: Antifungal activity against Aspergillus fumigatus GC 3092
Candida parapsilosis [7] = assay: Antifungal activity against Candida parapsilosis GC 3074; conditions: Lodderomyces parapsilosis; how it was run: as §1
Pichia kudriavzevii = assay: Antifungal activity against Candida Krussii GC 3067; how it was run: as §1
Candida tropicalis [8] = assay: Antifungal activity against Candida tropicalis GC 3081; how it was run: as §1

Structure (SMILES): C\C(=C/C=C/C=C/CC/C=C/C(C)C(O)C(C)C(O)/C=C/C=C/C=C/C=C/C=C/C=C/CC(OS(=O)(=O)O)C(C)C(=O)CC(O)CC(O)/C=C/CC(O)CC(O)CC(O)/C=C/CC(O)CC(O)/C=C/CC(O)CC(O)CCCNC(=N)N)C(=O)O (stereo not given) [CLETHRAMYCIN]
MIC (Aspergillus niger): 4 µg/mL (≈ 3.28 µM)
MIC (Candida albicans [1]): 4 µg/mL (≈ 3.28 µM)
MIC (Candida parapsilosis [2]): 16 µg/mL (≈ 13.1 µM)
MIC (Candida tropicalis [3]): 16 µg/mL (≈ 13.1 µM)
MIC (Diutina rugosa): 4 µg/mL (≈ 3.28 µM)
MIC (Kluyveromyces marxianus): 2 µg/mL (≈ 1.64 µM)
MIC (Candida albicans [4]): 4 µg/mL (≈ 3.28 µM)
MIC (Candida parapsilosis [5]): 16 µg/mL (≈ 13.1 µM)
MIC (Candida albicans [6]): 4 µg/mL (≈ 3.28 µM)
MIC (Clavispora lusitaniae): 4 µg/mL (≈ 3.28 µM)
MIC (Aspergillus fumigatus): > 128 µg/mL
MIC (Candida parapsilosis [7]): 16 µg/mL (≈ 13.1 µM)
MIC (Pichia kudriavzevii): 2 µg/mL (≈ 1.64 µM)
MIC (Candida tropicalis [8]): 8 µg/mL (≈ 6.57 µM)

Structure (SMILES): COC(=O)/C(C)=C/C=C/C=C/CC/C=C/C(C)C(O)C(C)C(O)/C=C/C=C/C=C/C=C/C=C/C=C/CC(OS(=O)(=O)O)C(C)C(=O)CC(O)CC(O)/C=C/CC(O)CC(O)CC(O)/C=C/CC(O)CC(O)/C=C/CC(O)CC(O)CCCN (stereo not given)
MIC (Aspergillus niger): > 128 µg/mL
MIC (Candida albicans [1]): 32 µg/mL (≈ 26.9 µM)
MIC (Candida parapsilosis [2]): > 128 µg/mL
MIC (Candida tropicalis [3]): 16 µg/mL (≈ 13.4 µM)
MIC (Diutina rugosa): 8 µg/mL (≈ 6.72 µM)
MIC (Kluyveromyces marxianus): 8 µg/mL (≈ 6.72 µM)
MIC (Candida albicans [4]): 16 µg/mL (≈ 13.4 µM)
MIC (Candida parapsilosis [5]): > 128 µg/mL
MIC (Candida albicans [6]): 16 µg/mL (≈ 13.4 µM)
MIC (Clavispora lusitaniae): 16 µg/mL (≈ 13.4 µM)
MIC (Aspergillus fumigatus): > 128 µg/mL
MIC (Candida parapsilosis [7]): 128 µg/mL (≈ 108 µM)
MIC (Pichia kudriavzevii): 8 µg/mL (≈ 6.72 µM)
MIC (Candida tropicalis [8]): 32 µg/mL (≈ 26.9 µM)

Structure (SMILES): C[C@@H]1[C@H](O)[C@@H](C)/C=C/C=C/C=C/C=C/C=C/C=C/C=C/[C@H](O[C@@H]2O[C@H](C)[C@@H](O)[C@H](N)[C@@H]2O)C[C@@H]2O[C@](O)(C[C@@H](O)C[C@@H](O)[C@H](O)CC[C@@H](O)C[C@@H](O)CC(=O)O[C@H]1C)C[C@H](O)[C@H]2C(=O)O [AMPHOTERICIN B]
MIC (Aspergillus niger): 0.25 µg/mL (≈ 0.271 µM)
MIC (Candida albicans [1]): 0.25 µg/mL (≈ 0.271 µM)
MIC (Candida parapsilosis [2]): 0.5 µg/mL (≈ 0.541 µM)
MIC (Candida tropicalis [3]): 0.5 µg/mL (≈ 0.541 µM)
MIC (Diutina rugosa): 0.5 µg/mL (≈ 0.541 µM)
MIC (Kluyveromyces marxianus): 0.25 µg/mL (≈ 0.271 µM)
MIC (Candida albicans [4]): 0.25 µg/mL (≈ 0.271 µM)
MIC (Candida parapsilosis [5]): 0.5 µg/mL (≈ 0.541 µM)
MIC (Candida albicans [6]): 0.5 µg/mL (≈ 0.541 µM)
MIC (Clavispora lusitaniae): 0.25 µg/mL (≈ 0.271 µM)
MIC (Aspergillus fumigatus): 0.25 µg/mL (≈ 0.271 µM)
MIC (Candida parapsilosis [7]): 0.25 µg/mL (≈ 0.271 µM)
MIC (Pichia kudriavzevii): 0.5 µg/mL (≈ 0.541 µM)
MIC (Candida tropicalis [8]): 0.5 µg/mL (≈ 0.541 µM)

Continued, values first:

MIC (Aspergillus niger): 1 µg/mL (≈ 0.912 µM)
MIC (Candida albicans [1]): 1 µg/mL (≈ 0.912 µM)
MIC (Candida parapsilosis [2]): 4 µg/mL (≈ 3.65 µM)
MIC (Candida tropicalis [3]): 2 µg/mL (≈ 1.82 µM)
MIC (Diutina rugosa): 1 µg/mL (≈ 0.912 µM)
MIC (Kluyveromyces marxianus): 1 µg/mL (≈ 0.912 µM)
MIC (Candida albicans [4]): 1 µg/mL (≈ 0.912 µM)
MIC (Candida parapsilosis [5]): 2 µg/mL (≈ 1.82 µM)
MIC (Candida albicans [6]): 1 µg/mL (≈ 0.912 µM)
MIC (Clavispora lusitaniae): 2 µg/mL (≈ 1.82 µM)
MIC (Aspergillus fumigatus): 16 µg/mL (≈ 14.6 µM)
MIC (Candida parapsilosis [7]): 2 µg/mL (≈ 1.82 µM)
MIC (Pichia kudriavzevii): 1 µg/mL (≈ 0.912 µM)
MIC (Candida tropicalis [8]): 2 µg/mL (≈ 1.82 µM)
Structure (SMILES): C\C(=C/C=C/C=C/CC/C=C/C(C)C(O)C(C)C(O)/C=C/C=C/C=C/C=C/C=C/C=C/CC(O)C(C)C(=O)CC(O)CC(O)/C=C/CC(O)CC(O)CC(O)/C=C/CC(O)CC(O)/C=C/CC(O)CC(O)CCCN)C(=O)O (stereo not given) [MEDIOMYCIN B]

MIC (Aspergillus niger): 1 µg/mL (≈ 0.85 µM)
MIC (Candida albicans [1]): 4 µg/mL (≈ 3.4 µM)
MIC (Candida parapsilosis [2]): 16 µg/mL (≈ 13.6 µM)
MIC (Candida tropicalis [3]): 16 µg/mL (≈ 13.6 µM)
MIC (Diutina rugosa): 2 µg/mL (≈ 1.7 µM)
MIC (Kluyveromyces marxianus): 1 µg/mL (≈ 0.85 µM)
MIC (Candida albicans [4]): 2 µg/mL (≈ 1.7 µM)
MIC (Candida parapsilosis [5]): 16 µg/mL (≈ 13.6 µM)
MIC (Candida albicans [6]): 2 µg/mL (≈ 1.7 µM)
MIC (Clavispora lusitaniae): 2 µg/mL (≈ 1.7 µM)
MIC (Aspergillus fumigatus): 128 µg/mL (≈ 109 µM)
MIC (Candida parapsilosis [7]): 16 µg/mL (≈ 13.6 µM)
MIC (Pichia kudriavzevii): 2 µg/mL (≈ 1.7 µM)
MIC (Candida tropicalis [8]): 8 µg/mL (≈ 6.8 µM)
Structure (SMILES): C\C(=C/C=C/C=C/CC/C=C/C(C)C(O)C(C)C(O)/C=C/C=C/C=C/C=C/C=C/C=C/CC(OS(=O)(=O)O)C(C)C(=O)CC(O)CC(O)/C=C/CC(O)CC(O)CC(O)/C=C/CC(O)CC(O)/C=C/CC(O)CC(O)CCCN)C(=O)O (stereo not given) [MEDIOMYCIN A]
